Measurements published in PMC3925341 (Journal of medicinal chemistry, 2013).
“Also recorded” adds a separate entry of the source.

What was measured:
[1] = test system: CUG repeat; conditions: cited from earlier work
[2] = test system: DM1 cell model (HeLa cells); conditions: cited from earlier work
[3] = test system: CUG^exp foci in DM1 cell model (HeLa cells transfected with DMPK-CTG960); test: FISH study of; assay type: cell-based; conditions: 36 h
[4] = test system: HeLa cells; test: Sulforhodamine B cytotoxicity assay; assay type: cell-based; conditions: concentrations up to 75 μM, 24 h
[5] = test system: DM1 cell model (HeLa cells); test: Cellular and nuclear penetration by acridine fluorescence; assay type: cell-based; conditions: monitored by inherent acridine fluorescence
In short: (§1)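 Live-cell time-lapse confocal imaging of HeLa cells co-transfected with a DMPK-CTG960 minigene plasmid and a GFP-MBNL1 plasmid. Test compound at 50 μM final. Images were taken just before addition and at 3, 6 and 10 h. Cells were relocated on a gridded dish by DIC. Compound uptake was followed by its acridine fluorescence, and foci by GFP-MBNL1. Untreated cells served as control. Z-stacks of 1 μm slices were taken at 10 h.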

[6] = Solubility in buffer / water
[7] = biological target: TAMRA-(CUG)6; test: Steady state fluorescence titration of 5'-TAMRA-; assay type: binding; conditions: for KD: TAMRA-(CUG)6, 1X PBS; for fold decrease in KD compared to 2 (fold greater affinity to (CUG)6): relative to monomeric ligand 2
In short: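 TAMRA-(CUG)6 was titrated with increasing test compound in 1X PBS, with excitation at 560 nm and emission at 590 nm. Normalized fluorescence intensities were fitted to a binding equation with Fmax and F0 to give KD. Mean ± s.d. of three independent experiments.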

[8] = test system: (CUG)12·MBNL1; test: SPR-based inhibition of the MBNL1·; assay type: biochemical; conditions: relative to monomeric ligand 2
In short: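 Biotinylated (CUG)12 was immobilized on a streptavidin SPR chip, with Tween-20 and excess competitor tRNA, in 1X PBS. The chip was preincubated with test compound to steady-state RU over 150 s. MBNL1 (0.65 μM) was then injected with compound held at the same concentration. Maximum RU at 150 s was converted to % (CUG)12 bound, normalized to no compound, and fitted dose-response for apparent IC50. Normalized IC50 = IC50 divided by the number of binding modules. Bivalent effect = normalized IC50 of monomer reference divided by that of dimer. Three experiments.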

[9] = test system: MBNL1 foci in live DM1 cell model (HeLa cells, DMPK-CTG960 and GFP-MBNL1); test: Time-lapse confocal microscopy of MBNL1 foci in live DM1 model cells; assay type: cell-based; conditions: 50 μM, over 10 h
In short: as §1

[10] = test system: (CUG)12; test: Optical melting; assay type: binding; conditions: 11 versus 7, same number of linker atoms
[11] = 20, 35 and 50 μM (any concentration)

SMILES: COc1ccc2nc3cc(Cl)ccc3c(NCCCCNc3nc(N)nc(N)n3)c2c1 [Ligand 1]
- selectivity for CUG repeat relative to a random duplex [1]: over 50 fold
- cell permeability [2]: poor cell permeability

SMILES: CNC(=O)c1ccc2nc3ccccc3c(NCCCCNc3nc(N)nc(N)n3)c2c1 [Ligand 2]
- (CUG)960 foci dispersion [3, 11]: no significant foci dispersion
- cytotoxicity [4]: less than 20%

SMILES: Nc1nc(N)nc(NCCCCNc2c3ccccc3nc3ccc(C(=O)NCCCNCCCCCCCCNCCCNC(=O)c4ccc5nc6ccccc6c(NCCCCNc6nc(N)nc(N)n6)c5c4)cc23)n1 [Ligand 5]
- (CUG)960 foci dispersion [3, 11]: no significant foci dispersion
- cellular and nuclear penetration [5]: cell-permeable and nucleus-permeable
- Solubility in the buffer used for optical melting (Solution) ([6]; N.S. = not sufficiently soluble): not fully soluble

SMILES: Nc1nc(N)nc(NCCCCNc2c3ccccc3nc3ccc(C(=O)NCCOCCOCCNC(=O)c4ccc5nc6ccccc6c(NCCCCNc6nc(N)nc(N)n6)c5c4)cc23)n1 [Ligand 7]
- KD [7]: close to the monomeric ligand 2
- bivalent effect (ratio of normalized IC50 of 2 to that of the dimeric ligand) [8]: 8

SMILES: Nc1nc(N)nc(NCCCCNc2c3ccccc3nc3c(C(=O)NCCOCCOCCOCCOCCOCCNC(=O)c4cccc5c(NCCCCNc6nc(N)nc(N)n6)c6ccccc6nc45)cccc23)n1 [Ligand 8]
- bivalent effect (ratio of normalized IC50 of 2 to that of the dimeric ligand) [8]: 4

SMILES: Nc1nc(N)nc(NCCCCNc2c3ccccc3nc3c(C(=O)NCCCNCCCNCCCNC(=O)c4cccc5c(NCCCCNc6nc(N)nc(N)n6)c6ccccc6nc45)cccc23)n1 [Ligand 9]
- fold tighter binder than 10 ([7]; 9 versus 10): 10 fold
- fold decrease in KD compared to 2 (fold greater affinity to (CUG)6) [7]: 206 fold
- (CUG)960 foci dispersion ([3]; 20 μM, p-value < 0.009): partial foci dispersion
- (CUG)960 foci dispersion ([3]; 35 μM, p-value < 0.009): partial foci dispersion
- (CUG)960 foci dispersion ([3]; 50 μM): full foci dispersion
- MBNL1 foci dispersion in live cells [9]: almost complete dispersion; also recorded: gradually dispersing over time; also recorded: almost all the foci are dispersed; also recorded: gradual MBNL1 foci dispersion
- cellular and nuclear penetration [5]: both cell- and nucleus-permeable; also recorded: penetrate the cellular and nuclear membrane
- Aqueous solubility [6]: aqueous-soluble
- bivalent effect (ratio of normalized IC50 of 2 to that of the dimeric ligand) [8]: 133
- fold greater inhibition potency than 2 in inhibiting formation of the (CUG)12·MBNL1 complex [8]: 266 fold
- cytotoxicity [4]: less than 20%

SMILES: Nc1nc(N)nc(NCCCCNc2c3ccccc3nc3c(C(=O)NCCNCCNCCNCCNC(=O)c4cccc5c(NCCCCNc6nc(N)nc(N)n6)c6ccccc6nc45)cccc23)n1 [Ligand 10]
- fold decrease in KD compared to 2 (fold greater affinity to (CUG)6) [7]: 17 fold
- bivalent effect (ratio of normalized IC50 of 2 to that of the dimeric ligand) [8]: 24

SMILES: Nc1nc(N)nc(NCCCCNc2c3ccccc3nc3c(C(=O)NCCNCCNCCNC(=O)c4cccc5c(NCCCCNc6nc(N)nc(N)n6)c6ccccc6nc45)cccc23)n1 [Ligand 11]
- fold decrease in KD compared to 2 (fold greater affinity to (CUG)6) [7]: 14 fold
- (CUG)960 foci dispersion [3, 11]: no significant foci dispersion
- fold higher ΔTm value than 7 [10]: > 3 fold
- bivalent effect (ratio of normalized IC50 of 2 to that of the dimeric ligand) [8]: 29

SMILES: Nc1nc(N)nc(NCCCCNc2c3ccccc3nc3ccc(C(=O)NCCCOCCOCCOCCCNC(=O)c4ccc5nc6ccccc6c(NCCCCNc6nc(N)nc(N)n6)c5c4)cc23)n1 [Ligand 12]
- KD [7]: close to the monomeric ligand 2
- bivalent effect (ratio of normalized IC50 of 2 to that of the dimeric ligand) [8]: 5

SMILES: Nc1nc(N)nc(NCCCCNc2c3ccccc3nc3ccc(C(=O)NCCOCCOCCOCCOCCOCCNC(=O)c4ccc5nc6ccccc6c(NCCCCNc6nc(N)nc(N)n6)c5c4)cc23)n1 [Ligand 13]
- bivalent effect (ratio of normalized IC50 of 2 to that of the dimeric ligand) [8]: 3

SMILES: NCCCNCCCCNCCCN [spermine, Spermine, reference compound]
- (CUG)960 foci dispersion [3, 11]: no significant foci dispersion
